From ChEMBL document CHEMBL2384914, “Synthetic tactics of new class of 4-aminothieno[2,3-d]pyrimidine-6-carbonitrile derivatives acting as antimicrobial agents” (2013)

What was measured:
Streptococcus pyogenes = test: Antibacterial activity against Streptococcus pyogenes MTCC 442 assessed as growth inhibition by broth microdilution method; format: functional
Staphylococcus aureus = test: Antibacterial activity against Staphylococcus aureus MTCC 96 assessed as growth inhibition by broth microdilution method; format: functional
Escherichia coli = test: Antibacterial activity against Escherichia coli MTCC 443 assessed as growth inhibition by broth microdilution method; format: functional
Pseudomonas aeruginosa = test: Antibacterial activity against Pseudomonas aeruginosa MTCC 441 assessed as growth inhibition by broth microdilution method; format: functional
Aspergillus clavatus [1] = test: Antifungal activity against Aspergillus clavatus MTCC 1323 assessed as growth inhibition by broth microdilution method; format: functional
Aspergillus niger = test: Antifungal activity against Aspergillus niger MTCC 282 assessed as growth inhibition by broth microdilution method; format: functional
In short: (§1)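 Fungal MTCC cultures were tested by broth microdilution with DMSO-diluted drug in serial dilutions, as a primary screen followed by a second dilution set for actives. MIC was the lowest concentration inhibiting growth. Each experiment was run three times and the MICs averaged.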

Candida albicans = test: Antifungal activity against Candida albicans MTCC 227 assessed as growth inhibition by broth microdilution method; format: functional; in short: as §1
Aspergillus clavatus [2] = conditions: MTCC 1323

Molecule	MIC (Streptococcus pyogenes) [µg/mL]	MIC (Staphylococcus aureus) [µg/mL]	MIC (Escherichia coli) [µg/mL]	MIC (Pseudomonas aeruginosa) [µg/mL]	MIC (Aspergillus clavatus [1]) [µg/mL]	MIC (Aspergillus niger) [µg/mL]	MIC (Candida albicans) [µg/mL]	MIC (Aspergillus clavatus [2]) [µg/mL]
CCn1cc(C(=O)O)c(=O)c2cc(F)c(N3CCNCC3)cc21 [NORFLOXACIN]	10	10	10	10				
N#Cc1sc2ncnc(N3CCCCC3)c2c1-c1ccc(Cl)cc1	200	125	250	250	> 1000	> 1000	250	
Cc1cccc(Nc2ncnc3sc(C#N)c(-c4ccc(Cl)cc4)c23)c1	250	250	250	200	> 1000	> 1000	> 1000	
O=C(O)c1cn(C2CC2)c2cc(N3CCNCC3)c(F)cc2c1=O [CIPROFLOXACIN]	50	50	25					
NC(=O)c1sc2nc[nH]c(=O)c2c1-c1ccc(Cl)cc1	200	200	125	200	500	250	> 1000	
N#Cc1sc2ncnc(Nc3ccccc3Cl)c2c1-c1ccc(Cl)cc1	100	200	125	62.5	> 1000	> 1000	500	
N#Cc1sc2nc[nH]c(=O)c2c1-c1ccc(Cl)cc1	250	200	100	62.5	> 1000	> 1000	500	
NYSTATIN						100	100	100
N#Cc1sc2ncnc(N3CCN(C(=O)C4COc5ccccc5O4)CC3)c2c1-c1ccc(Cl)cc1 (stereo not drawn)	125	100	100	250	1000	1000	250	
Cc1ccccc1Nc1ncnc2sc(C#N)c(-c3ccc(Cl)cc3)c12	125	250	200	200	> 1000	> 1000	> 1000	
N#Cc1sc2ncnc(N3CCN(c4nsc5ccccc45)CC3)c2c1-c1ccc(Cl)cc1	200	200	100	250	> 1000	> 1000	500	
N#Cc1sc2ncnc(N3CCNCC3)c2c1-c1ccc(Cl)cc1	100	62.5	125	250	> 1000	1000	1000	
N#Cc1sc2ncnc(N3CCN(c4cccc(Cl)c4Cl)CC3)c2c1-c1ccc(Cl)cc1	250	250	200	100	1000	500	1000	
CCN(CC)c1ncnc2sc(C#N)c(-c3ccc(Cl)cc3)c12	200	200	200	250	> 1000	> 1000	1000	
CCOC(=O)N1CCN(c2ncnc3sc(C#N)c(-c4ccc(Cl)cc4)c23)CC1	250	250	62.5	100	1000	1000	> 1000	
COC1=CC(=O)C[C@@H](C)[C@]12Oc1c(Cl)c(OC)cc(OC)c1C2=O [GRISEOFULVIN]					100	100	500	
NC(=O)c1sc(N)c(C(N)=O)c1-c1ccc(Cl)cc1	200	250	200	250	> 1000	> 1000	500	
N#Cc1sc2ncnc(Cl)c2c1-c1ccc(Cl)cc1	250	100	200	250	1000	1000	1000	
CC1(C)S[C@@H]2[C@H](NC(=O)[C@H](N)c3ccccc3)C(=O)N2[C@H]1C(=O)O [AMPICILLIN]	100	250	100					
N#Cc1sc2ncnc(Nc3cccc(Cl)c3)c2c1-c1ccc(Cl)cc1	250	200	100	100	500	500	> 1000	
N#Cc1sc2ncnc(N3CCOCC3)c2c1-c1ccc(Cl)cc1	250	250	125	200	> 1000	> 1000	1000	
N#Cc1sc2ncnc(NCc3ccccc3)c2c1-c1ccc(Cl)cc1	125	100	250	250	1000	1000	1000	
GENTAMICIN	0.5	0.25	0.05	1				
O=C(N[C@H](CO)[C@H](O)c1ccc([N+](=O)[O-])cc1)C(Cl)Cl [CHLORAMPHENICOL]	50	50	50	50				
